From ChEMBL document CHEMBL3351467, “Ligand-free Pd-catalyzed C-N cross-coupling/cyclization strategy: an unprecedented access to 1-thienyl pyrroloquinoxalines for the new approach towards apoptosis” (Eur J Med Chem, 2014)
Active and inactive are the calls of the source. The rule behind the calls is not given here.

Experiments:
Danio rerio [1] = species on record: Danio rerio; assay: Toxicity in Zebrafish embryo assessed as induction of changes in lower jaw region at 1 uM; type: organism-based; conditions: in vivo
Method in brief: (§1)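 Embryos at 1 dpf dechorionated with 0.5 mg/ml pronase E and washed in E3. Exposed 6 per well to compound serially diluted in E3 with a final 0.1% DMSO, at 28.5 °C until 5 dpf. Embryos then washed, anaesthetised with 0.008% tricaine and scored blind for body shape, somites, notochord, tail, intestine, fins, brain, jaws, heart, liver and swim bladder. Phenobarbital (3 mM) served as positive control.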

Danio rerio [2] = species on record: Danio rerio; assay: Toxicity in Zebrafish embryo assessed as induction of changes in brain region at 1 uM; type: organism-based; conditions: in vivo; method in brief: as §1
Danio rerio [3] = species on record: Danio rerio; assay: Teratogenicity in Zebrafish embryo incubated at 28.5 degC until 5 days post fertilization; type: ADME, organism-based; conditions: in vivo, 120 h; method in brief: as §1
Danio rerio [4] = species on record: Danio rerio; assay: Toxicity in Zebrafish embryo assessed as induction of changes in upper jaw region at 1 uM; type: organism-based; conditions: in vivo; method in brief: as §1
Danio rerio [5] = species on record: Danio rerio; assay: Hepatotoxicity in Zebrafish embryo at 28 degC until 7 days post fertilization; type: organism-based; conditions: in vivo, 168 h
Method in brief: (§2)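 Larvae at 4 dpf exposed in 24-well plates, 6 per well in 0.1% DMSO, to final 1, 3, 10 and 30 concentrations, incubated at 28 °C until 7 dpf. Washed in E3 and anaesthetised with tricaine. Images scored for liver size, liver degeneration and yolk sac retention as percentages. Amiodarone served as positive control.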

Danio rerio [6] = species on record: Danio rerio; assay: Toxicity in Zebrafish embryo assessed as induction of changes in intestine region at 1 uM; type: organism-based; conditions: in vivo; method in brief: as §1
Danio rerio [7] = species on record: Danio rerio; assay: Toxicity in Zebrafish embryo at 1 to 30 uM; type: organism-based; conditions: in vivo; method in brief: as §1
Danio rerio [8] = species on record: Danio rerio; assay: Toxicity in Zebrafish embryo assessed as induction of changes in heart region at 1 uM; type: organism-based; conditions: in vivo; method in brief: as §1
Danio rerio [9] = species on record: Danio rerio; assay: Toxicity in Zebrafish embryo assessed as induction of changes in swim bladder region at 1 uM; type: organism-based; conditions: in vivo; method in brief: as §1
[10] = target: 3',5'-cyclic-AMP phosphodiesterase 4B (Homo sapiens) (UniProt Q07343); assay: Inhibition of recombinant His-tagged PDE4B1 (unknown origin) expressed in Sf9 cells at 30 uM pre-incubated for 15 mins before cAMP substrate addition by luminescence assay
Method in brief: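 PDE4B1 purified in house (10 ng) pre-incubated 15 min with compound or DMSO vehicle. cAMP substrate ([…]) added for 1 h, then reaction stopped and detection reagent applied 10 min in the dark. Luminescence (RLU) read. % inhibition = (RLU vehicle − RLU inhibitor)/RLU vehicle × 100.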

Danio rerio [11] = species on record: Danio rerio; assay: Hepatotoxicity in Zebrafish embryo at 10 to 30 uM incubated at 28 degC until 7 days post fertilization; type: organism-based; conditions: in vivo, 168 h; method in brief: as §2
Danio rerio [12] = species on record: Danio rerio; assay: Induction of apoptosis in Zebrafish embryo incubated for 24 to 48 hrs by acridine orange based fluorescence microscopy; type: functional, organism-based
Method in brief: (§3)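 Embryos dechorionated by hand at 24 hpf, 6 per well in two sets, in 0.1% DMSO. Compound added from serially diluted working stocks, kept at 28 °C for 24 h and 48 h. Washed three times in E3, stained 30 min with acridine orange ([…]) in E3, rinsed twice, then examined for apoptosis.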

Danio rerio [13] = species on record: Danio rerio; assay: Teratogenicity in Zebrafish embryo assessed as induction of morphological deformities at lower jaw at 1 uM incubated at 28.5 degC until 5 days post fertilization; type: organism-based; conditions: in vivo, 120 h; method in brief: as §1
Danio rerio [14] = species on record: Danio rerio; assay: Hepatotoxicity in Zebrafish embryo at 1 to 3 uM incubated at 28 degC until 7 days post fertilization; type: organism-based; conditions: in vivo, 168 h; method in brief: as §2
Danio rerio [15] = species on record: Danio rerio; assay: Toxicity in Zebrafish embryo assessed as induction of changes in somites at 1 uM; type: organism-based; conditions: in vivo; method in brief: as §1
Danio rerio [16] = species on record: Danio rerio; assay: Induction of apoptosis in Zebrafish embryo at 1 to 10 uM incubated for 24 to 48 hrs by acridine orange based fluorescence microscopy; type: functional, organism-based; method in brief: as §3
Danio rerio [17] = species on record: Danio rerio; assay: Toxicity in Zebrafish embryo assessed as induction of changes in body shape at 1 uM; type: organism-based; conditions: in vivo; method in brief: as §1
Danio rerio [18] = species on record: Danio rerio; assay: Toxicity in Zebrafish embryo assessed as induction of changes in notochords at 1 uM; type: organism-based, Notochord; conditions: in vivo; method in brief: as §1
Danio rerio [19] = species on record: Danio rerio; assay: Toxicity in Zebrafish embryo assessed as induction of changes in tail region at 1 uM; type: organism-based; conditions: in vivo; method in brief: as §1
Danio rerio [20] = species on record: Danio rerio; assay: Toxicity in Zebrafish embryo assessed as induction of changes in liver region at 1 uM; type: organism-based; conditions: in vivo; method in brief: as §1
[21] = Therapeutic index, ratio of NOAEL in Zebrafish embryos to apoptotic EC50 in Zebrafish embryos; type: organism-based, Danio rerio; conditions: read-out: TI
Danio rerio [22] = species on record: Danio rerio; assay: Toxicity in Zebrafish embryo assessed as induction of changes in fins region at 1 uM; type: organism-based; conditions: in vivo; method in brief: as §1
Danio rerio [23] = species on record: Danio rerio; assay: Toxicity in Zebrafish embryo assessed as induction of changes in somites at 3000 uM; type: organism-based; conditions: in vivo
Method in brief: (§4)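 Embryos at 1 dpf were dechorionated with 0.5 mg/ml pronase E and washed in E3. They were exposed in groups of 6 to compound serially diluted in E3 (final 0.1% DMSO) at 28.5 °C until 5 dpf. Embryos were then washed, anesthetized with 0.008% tricaine, and scored blinded for morphology of body shape, somites, notochord, tail, intestine, fins, brain, jaws, heart, liver and swim bladder.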

Danio rerio [24] = species on record: Danio rerio; assay: Toxicity in Zebrafish embryo assessed as induction of changes in fins region at 3000 uM; type: organism-based; conditions: in vivo; method in brief: as §4
Danio rerio [25] = species on record: Danio rerio; assay: Toxicity in Zebrafish embryo assessed as induction of changes in liver region at 3000 uM; type: organism-based; conditions: in vivo; method in brief: as §4
Danio rerio [26] = species on record: Danio rerio; assay: Toxicity in Zebrafish embryo assessed as induction of changes in tail region at 3000 uM; type: organism-based; conditions: in vivo; method in brief: as §4
Danio rerio [27] = species on record: Danio rerio; assay: Toxicity in Zebrafish embryo assessed as induction of changes in brain region at 3000 uM; type: organism-based; conditions: in vivo
Method in brief: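 Zebrafish embryos collected at 1 dpf, staged, dechorionated with 0.5 mg/ml pronase E and washed in E3 medium. Compound serially diluted in E3 with 0.1% DMSO final. Six embryos per well, exposed at 28.5 °C until 5 dpf, then washed, anaesthetised with 0.008% tricaine and scored for morphology (body shape, somites, notochord, tail, intestine, fins, brain, jaws, heart, liver, swim bladder). Blinded; phenobarbital 3 mM positive control.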

Danio rerio [28] = species on record: Danio rerio; assay: Toxicity in Zebrafish embryo assessed as induction of changes in body shape at 3000 uM; type: organism-based; conditions: in vivo; method in brief: as §4
Danio rerio [29] = species on record: Danio rerio; assay: Toxicity in Zebrafish embryo assessed as induction of changes in upper jaw region at 3000 uM; type: organism-based; conditions: in vivo; method in brief: as §4
Danio rerio [30] = species on record: Danio rerio; assay: Toxicity in Zebrafish embryo assessed as induction of changes in intestine region at 3000 uM; type: organism-based; conditions: in vivo; method in brief: as §4
Danio rerio [31] = species on record: Danio rerio; assay: Toxicity in Zebrafish embryo assessed as induction of changes in heart region at 3000 uM; type: organism-based; conditions: in vivo; method in brief: as §4
Danio rerio [32] = species on record: Danio rerio; assay: Toxicity in Zebrafish embryo assessed as induction of changes in notochords at 3000 uM; type: organism-based, Notochord; conditions: in vivo; method in brief: as §4
Danio rerio [33] = species on record: Danio rerio; assay: Toxicity in Zebrafish embryo assessed as induction of changes in lower jaw region at 3000 uM; type: organism-based; conditions: in vivo; method in brief: as §4
Danio rerio [34] = species on record: Danio rerio; assay: Toxicity in Zebrafish embryo assessed as induction of changes in swim bladder region at 3000 uM; type: organism-based; conditions: in vivo; method in brief: as §4

3',5'-cyclic-AMP phosphodiesterase 4B (Homo sapiens), sequence (Q07343 whole entry): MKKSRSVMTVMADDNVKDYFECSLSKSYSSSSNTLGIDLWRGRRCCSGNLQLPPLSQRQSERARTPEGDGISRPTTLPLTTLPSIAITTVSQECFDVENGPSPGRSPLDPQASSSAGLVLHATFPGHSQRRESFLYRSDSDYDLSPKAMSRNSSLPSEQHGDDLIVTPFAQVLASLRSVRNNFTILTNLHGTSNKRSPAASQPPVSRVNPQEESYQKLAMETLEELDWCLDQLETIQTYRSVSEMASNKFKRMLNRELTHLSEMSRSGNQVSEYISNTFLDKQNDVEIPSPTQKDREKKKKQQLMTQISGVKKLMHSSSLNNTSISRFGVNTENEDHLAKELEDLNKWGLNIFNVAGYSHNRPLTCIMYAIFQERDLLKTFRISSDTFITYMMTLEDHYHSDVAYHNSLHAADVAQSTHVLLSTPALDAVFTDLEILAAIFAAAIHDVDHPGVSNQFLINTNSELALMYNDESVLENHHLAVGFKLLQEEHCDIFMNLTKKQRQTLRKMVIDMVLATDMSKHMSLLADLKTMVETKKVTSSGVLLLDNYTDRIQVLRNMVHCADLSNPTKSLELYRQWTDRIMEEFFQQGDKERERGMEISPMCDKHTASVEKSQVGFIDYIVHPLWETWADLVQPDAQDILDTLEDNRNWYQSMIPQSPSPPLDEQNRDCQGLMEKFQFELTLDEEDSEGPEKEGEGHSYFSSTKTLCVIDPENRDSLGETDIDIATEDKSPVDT

For `CCOC(=O)c1ccsc1-n1c(-c2ccccc2)cc2nc3ccccc3nc21`, the Activity (Danio rerio [1]) was “Toxic”, the Activity (Danio rerio [2]) was “Toxic” and the NOAEL (Danio rerio [3]) was 1 µM. For the same compound, the Activity (Danio rerio [4]) was “Toxic”, the NOAEL (Danio rerio [5]) was 3 µM and the Activity (Danio rerio [6]) was “Toxic”. For the same compound, the MTC (Danio rerio [7]) was 1 µM, the NOAEL (Danio rerio [7]) was less than 1 µM and the Activity (Danio rerio [8]) was “Non-toxic”. For the same compound, the Activity (Danio rerio [9]) was “Toxic”, the inhibition [10] was 85% and the Activity (Danio rerio [11]) was “Toxic”. The EC50 (Danio rerio [12]) was 3.22 µM, the Activity (Danio rerio [13]) was “Non-toxic” and the Activity (Danio rerio [14]) was “Non-toxic”. The Activity (Danio rerio [15]) was “Toxic”, the Activity (Danio rerio [16]) was “Active” and the Activity (Danio rerio [17]) was “Non-toxic”. The Activity (Danio rerio [18]) was “Non-toxic”, the Activity (Danio rerio [19]) was “Non-toxic” and the Activity (Danio rerio [20]) was “Toxic”. For the same compound, the selectivity ratio [21] was 0.31 and the Activity (Danio rerio [22]) was “Non-toxic”.
In the case of `CCC1(c2ccccc2)C(=O)NC(=O)NC1=O` [PHENOBARBITAL], the Activity (Danio rerio [23]) is reported as “Toxic”, the Activity (Danio rerio [24]) is reported as “Toxic” and the Activity (Danio rerio [25]) is reported as “Toxic”. The Activity (Danio rerio [26]) was “Toxic”, the Activity (Danio rerio [27]) was “Toxic” and the Activity (Danio rerio [28]) was “Toxic”. For the same compound, the Activity (Danio rerio [29]) was “Toxic”, the Activity (Danio rerio [30]) was “Toxic” and the Activity (Danio rerio [31]) was “Toxic”. The Activity (Danio rerio [32]) was “Toxic”, the Activity (Danio rerio [33]) was “Toxic” and the Activity (Danio rerio [34]) was “Toxic”.
